The subject of series [1] is Porphyromonas gingivalis. Put plainly: Growth inhibition of Porphyromonas gingivalis at 5 uM measured after 24 hrs.
Series [2] can be described thus: Cytotoxicity against gingival epithelial cells (unknown origin). It counts as toxicity, cell-based. The settings on record: epithelial cell.
Series [3] is described as follows: (§1) Inhibition of Porphyromonas gingivalis ATCC 33277 MFA interaction with Streptococcus gordonii DL1(1) antigen 1/2 assessed as inhibition of 5(6)-carboxyfluorescein N-hydroxysuccinimide ester-labeled Porphyromonas gingivalis ATCC 33277 cell adhesion to hexidium iodide-labeled Streptococcus gordonii DL1(1) by measuring inhibition of biofilm formation preincubated with Porphyromonas gingivalis ATCC 33277 for 30 mins followed by addition to Streptococcus gordonii DL1(1) culture measured after 22 hrs by laser scanning confocal microscopy. The format is cell-based. The method, boiled down:
(§2)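 Hexidium iodide-labelled S. gordonii (OD600 0.8 in PBS, pH 7.2) was bound to coverslips for 24 h, anaerobic, 37 °C. Carboxyfluorescein-labelled P. gingivalis (OD600 0.4) was preincubated 30 min at room temperature with compound (0–60 μM final, from 1000X DMSO stock), added, then incubated 22 h anaerobically. After fixation, confocal z-stacks (488/552 nm) were taken. IC50 is 50% reduction of the green/red fluorescence ratio; triplicates, three independent experiments.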

For series [4], the system named is Streptococcus gordonii. Description: Growth inhibition of Streptococcus gordonii at 5 uM measured after 24 hrs. The settings on record: read-out: GI.
The test system of another series is ATCC 33277. The series is described as §1. It counts as cell-based. In short, it runs like this:
as §2

Series [5] relates to Streptococcus gordonii. Put plainly: Growth inhibition of Streptococcus gordonii at 40 uM measured after 24 hrs. The settings on record: read-out: GI.
In series [6] the test system is Porphyromonas gingivalis. Put plainly: Growth inhibition of Porphyromonas gingivalis at 40 uM measured after 24 hrs.
Series [7] deals with Porphyromonas gingivalis. Put plainly: Growth inhibition of Porphyromonas gingivalis at 20 uM measured after 24 hrs.
Series [8] relates to Streptococcus gordonii. Description: Growth inhibition of Streptococcus gordonii at 20 uM measured after 24 hrs. The settings on record: read-out: GI.

A word on the IC50: it is the concentration at which inhibition is half-maximal. As for `Fc1cccc(-c2cn(-c3cccc(-c4nc(-c5ccc(Br)cc5)c(-c5ccc(Br)cc5)o4)c3)nn2)c1`, the “growth inhibition (GI)” value in the series on Porphyromonas gingivalis [1] is listed as -4.3%. For the same compound, the Activity entry in series [2] is “Toxic”. Moreover, the half-maximal inhibitory concentration (IC50) in [3] was found to be 5 µM. The inhibition at 5 µM in the series on Streptococcus gordonii [4] is -5.7%.
Take `COc1ccccc1-c1cn(-c2cccc(-c3nc(-c4ccc(Br)cc4)c(-c4ccc(Br)cc4)o3)c2)nn1`: the Activity entry in series [2] is recorded as “Toxic”. Besides, in [3], the IC50 was 15 µM. Further, the inhibition entry with ATCC 33277 is “Dose-dependent effect”. Further, the inhibition at 40 µM with Streptococcus gordonii [5] stood at 10.5%. Moreover, in the series on Porphyromonas gingivalis [6], the “growth inhibition (GI)” value amounted to 4.3%.
On to `COc1ccccc1-c1cn(-c2ccc(-c3nc(-c4ccc(F)cc4)c(-c4ccc(F)cc4)o3)cc2)nn1`, for which the “growth inhibition (GI)” value in the series with Porphyromonas gingivalis [7] was -0.5%. Besides, the Activity result in series [2] is reported as “Toxic”. Besides, the half-maximal inhibitory concentration (IC50) in series [3] stood at 7.7 µM. Moreover, the inhibition at 20 µM in the series on Streptococcus gordonii [8] is -7.8%.
For `COc1ccc(-c2nc(-c3cccc(-n4cc(-c5ccc6cc(OC)ccc6c5)nn4)c3)oc2-c2ccc(OC)cc2)cc1`, in that order: 3%, “Toxic”, 13 µM and -1.3%.
`FC(F)(F)c1ccccc1-c1cn(-c2cccc(-c3nc(-c4ccc(Br)cc4)c(-c4ccc(Br)cc4)o3)c2)nn1`: the Activity entry in series [2] is given as “Toxic”. For the same compound, the concentration for half-maximal inhibition (IC50) in series [3] turned out to be 15.2 µM. Also, in the series with Streptococcus gordonii [5], the inhibition at 40 µM is 2%. Moreover, in the series with Porphyromonas gingivalis [6], the “growth inhibition (GI)” value is listed as -0.6%.
